Experimental data from ChEMBL document CHEMBL4270659, “Discovery and anti-inflammatory evaluation of benzothiazepinones (BTZs) as novel non-ATP competitive inhibitors of glycogen synthase kinase-3β (GSK-3β)” (Bioorg Med Chem, 2018).
Active and inactive are the calls of the source. The calls are words filed in the database; no cut-off is given here.

target: T1, Glycogen synthase kinase-3 beta (Homo sapiens, UniProt P49841); test: Inhibition of human recombinant N-terminal His6-tagged human GSK-3beta expressed in Baculovirus infected SF9 cells using prephosphorylated-GS2 polypeptide as substrate after 30 mins by kinase-Glo reagent based luminescence assay; conditions: not given
In short: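 GSK-3β was incubated with ATP and GS-2 substrate with or without compound. ATP remaining after the kinase reaction was quantified by Kinase-Glo luminescence. IC50 is the mean of triplicate experiments.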
Target sequence in this assay (P49841 whole entry): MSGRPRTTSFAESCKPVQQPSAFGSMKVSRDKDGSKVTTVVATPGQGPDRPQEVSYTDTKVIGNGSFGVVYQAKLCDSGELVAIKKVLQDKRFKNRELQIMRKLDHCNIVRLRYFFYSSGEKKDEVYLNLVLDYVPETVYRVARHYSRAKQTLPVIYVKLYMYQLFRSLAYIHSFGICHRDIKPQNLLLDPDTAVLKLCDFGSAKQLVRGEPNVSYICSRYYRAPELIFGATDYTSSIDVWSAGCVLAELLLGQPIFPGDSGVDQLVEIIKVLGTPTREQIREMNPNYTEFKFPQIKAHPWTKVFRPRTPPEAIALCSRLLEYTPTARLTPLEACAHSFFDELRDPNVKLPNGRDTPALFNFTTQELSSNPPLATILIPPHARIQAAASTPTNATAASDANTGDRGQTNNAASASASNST

Row | IC50 | SMILES
1 | 35 µM | O=C(NCc1cccc(Cl)c1)c1ccc(C2CC(=O)N(Cc3ccccc3[N+](=O)[O-])c3ccccc3S2)cc1 (stereo not given)
2 | 75 µM | O=C(NCc1ccccn1)c1ccc(C2CC(=O)N(Cc3ccccc3[N+](=O)[O-])c3ccccc3S2)cc1 (stereo not given)
3 | 22 µM | CCCCNC(=O)c1ccc(C2CC(=O)N(Cc3ccccc3[N+](=O)[O-])c3ccccc3S2)cc1 (stereo not given)
4 | 48 µM | CC(C)(C)NC(=O)c1ccc(C2CC(=O)N(Cc3ccccc3[N+](=O)[O-])c3ccccc3S2)cc1 (stereo not given)
5 | 32 µM | O=C(NC1CCCCC1)c1ccc(C2CC(=O)N(Cc3ccccc3[N+](=O)[O-])c3ccccc3S2)cc1 (stereo not given)
6 | 18 µM | Cc1ccc(CNC(=O)c2ccc(C3CC(=O)N(Cc4ccccc4[N+](=O)[O-])c4ccccc4S3)cc2)cc1 (stereo not given)
7 | 80 µM | COC(=O)c1ccccc1C1CC(=O)N(Cc2ccccc2[N+](=O)[O-])c2ccccc2S1 (stereo not given)
8 | 18 µM | CS(=O)(=O)c1cccc(N2C(=O)CC(c3ccc(C(=O)NCc4cccc(Cl)c4)cc3)Sc3ccccc32)c1 (stereo not given)
9 | 19 µM | O=C(NCc1cccc(F)c1)c1ccc(C2CC(=O)N(Cc3ccccc3[N+](=O)[O-])c3ccccc3S2)cc1 (stereo not given)
10 | 28 µM | O=C(NCc1ccccc1)c1ccc(C2CC(=O)N(Cc3ccccc3[N+](=O)[O-])c3ccccc3S2)cc1 (stereo not given)
11 | 25 µM | O=C(NCc1ccc(Br)cc1)c1ccc(C2CC(=O)N(Cc3ccccc3[N+](=O)[O-])c3ccccc3S2)cc1 (stereo not given)
12 | > 100 µM | O=C(NC1CC1)c1ccc(C2CC(=O)N(Cc3ccccc3[N+](=O)[O-])c3ccccc3S2)cc1 (stereo not given)
13 | 20 µM | O=C(NCc1ccccc1F)c1ccc(C2CC(=O)N(Cc3ccccc3[N+](=O)[O-])c3ccccc3S2)cc1 (stereo not given)
14 | 51 µM | O=C1CC(c2ccc(-c3ccccc3)cc2)Sc2ccccc2N1Cc1ccccc1[N+](=O)[O-] (stereo not given)
15 | 25 µM | O=C1CC(c2ccc(C(=O)NCc3cccc(Cl)c3)cc2)Sc2ccccc2N1 (stereo not given)

target: T1, Glycogen synthase kinase-3 beta; test: Non-ATP competitive inhibition of recombinant N-terminal His6-tagged human GSK-3beta expressed in Baculovirus infected SF9 cells at 15 to 25 uM using prephosphorylated-GS2 polypeptide as substrate after 30 mins by kinase-Glo reagent based luminescence assay; conditions: not given
In short: (§1)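 Kinetic analysis used the same Kinase-Glo GSK-3β assay. Inhibitor was tested at fixed concentrations while one substrate (ATP or GS-2) was held constant and the other varied, and the data were plotted as double-reciprocal plots.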
Target sequence in this assay (P49841 whole entry, looked up): as the sequence (P49841 whole entry) above

Row | inhibition | SMILES
16 | Active | O=C(NCc1ccccc1)c1ccc(C2CC(=O)N(Cc3ccccc3[N+](=O)[O-])c3ccccc3S2)cc1 (stereo not given)

target: T1, Glycogen synthase kinase-3 beta; test: Non-ATP competitive inhibition of recombinant N-terminal His6-tagged human GSK-3beta expressed in Baculovirus infected SF9 cells at 20 to 30 uM using prephosphorylated-GS2 polypeptide as substrate after 30 mins by kinase-Glo reagent based luminescence assay; conditions: not given; in short: as §1
Target sequence in this assay (P49841 whole entry, looked up): as the sequence (P49841 whole entry) above

Row | inhibition | SMILES
17 | Active | O=C1CC(c2ccc(C(=O)NCc3cccc(Cl)c3)cc2)Sc2ccccc2N1 (stereo not given)

target: Platelet-derived growth factor receptor alpha (Homo sapiens) (UniProt P16234); test: Inhibition of human PDGFRalpha at 100 uM; conditions: not given
In short: (§2)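 Kinase selectivity panel run at 100 μM inhibitor. Activity is reported as % inhibition, the mean of two independent experiments.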

Row | inhibition | SMILES
18 | 7.2% | O=C(NCc1ccccc1)c1ccc(C2CC(=O)N(Cc3ccccc3[N+](=O)[O-])c3ccccc3S2)cc1 (stereo not given)

target: Platelet-derived growth factor receptor beta (Homo sapiens) (UniProt P09619); test: Inhibition of human PDGFRbeta at 100 uM; conditions: not given; in short: as §2
Sequence (P09619 whole entry): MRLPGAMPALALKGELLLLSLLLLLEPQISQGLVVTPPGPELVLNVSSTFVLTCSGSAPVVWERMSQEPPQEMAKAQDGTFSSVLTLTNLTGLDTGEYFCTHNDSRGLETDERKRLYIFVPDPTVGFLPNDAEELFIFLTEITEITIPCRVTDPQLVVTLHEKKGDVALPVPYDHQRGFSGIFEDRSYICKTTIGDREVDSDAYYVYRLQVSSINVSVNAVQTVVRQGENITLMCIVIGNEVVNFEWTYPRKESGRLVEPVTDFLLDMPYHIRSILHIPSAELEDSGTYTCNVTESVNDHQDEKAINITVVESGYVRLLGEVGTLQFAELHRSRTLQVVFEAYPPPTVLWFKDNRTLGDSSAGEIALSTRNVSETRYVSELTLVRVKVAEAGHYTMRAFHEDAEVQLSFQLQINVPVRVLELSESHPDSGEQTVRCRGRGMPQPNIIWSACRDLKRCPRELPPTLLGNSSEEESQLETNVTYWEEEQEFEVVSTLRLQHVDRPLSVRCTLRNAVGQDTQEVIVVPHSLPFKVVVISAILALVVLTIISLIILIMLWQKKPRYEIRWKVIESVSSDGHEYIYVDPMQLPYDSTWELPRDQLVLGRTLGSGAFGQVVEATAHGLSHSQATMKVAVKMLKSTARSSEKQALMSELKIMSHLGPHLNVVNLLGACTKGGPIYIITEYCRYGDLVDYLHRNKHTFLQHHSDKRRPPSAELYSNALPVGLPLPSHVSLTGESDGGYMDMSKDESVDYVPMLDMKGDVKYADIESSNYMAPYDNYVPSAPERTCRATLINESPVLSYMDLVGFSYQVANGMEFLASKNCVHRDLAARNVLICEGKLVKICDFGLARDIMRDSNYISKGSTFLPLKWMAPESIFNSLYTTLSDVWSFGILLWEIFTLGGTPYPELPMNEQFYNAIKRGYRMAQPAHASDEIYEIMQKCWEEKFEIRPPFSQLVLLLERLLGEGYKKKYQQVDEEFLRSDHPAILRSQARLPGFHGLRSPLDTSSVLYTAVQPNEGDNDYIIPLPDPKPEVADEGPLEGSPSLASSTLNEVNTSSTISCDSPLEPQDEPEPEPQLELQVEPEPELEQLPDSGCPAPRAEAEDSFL

Row | inhibition | SMILES
19 | 5.5% | O=C(NCc1ccccc1)c1ccc(C2CC(=O)N(Cc3ccccc3[N+](=O)[O-])c3ccccc3S2)cc1 (stereo not given)
20 | 41.2% | O=C1CC(c2ccc(C(=O)NCc3cccc(Cl)c3)cc2)Sc2ccccc2N1 (stereo not given)

target: Protein kinase C alpha type (Homo sapiens) (UniProt P17252); test: Inhibition of human PKCalpha at 100 uM; conditions: not given; in short: as §2

Row | inhibition | SMILES
21 | 12% | O=C(NCc1ccccc1)c1ccc(C2CC(=O)N(Cc3ccccc3[N+](=O)[O-])c3ccccc3S2)cc1 (stereo not given)
22 | 2% | O=C1CC(c2ccc(C(=O)NCc3cccc(Cl)c3)cc2)Sc2ccccc2N1 (stereo not given)

target: Fibroblast growth factor receptor 1 (Homo sapiens) (UniProt P11362); test: Inhibition of human FGFR1 at 100 uM; conditions: not given; in short: as §2
Sequence (P11362 22-822 limits assumed): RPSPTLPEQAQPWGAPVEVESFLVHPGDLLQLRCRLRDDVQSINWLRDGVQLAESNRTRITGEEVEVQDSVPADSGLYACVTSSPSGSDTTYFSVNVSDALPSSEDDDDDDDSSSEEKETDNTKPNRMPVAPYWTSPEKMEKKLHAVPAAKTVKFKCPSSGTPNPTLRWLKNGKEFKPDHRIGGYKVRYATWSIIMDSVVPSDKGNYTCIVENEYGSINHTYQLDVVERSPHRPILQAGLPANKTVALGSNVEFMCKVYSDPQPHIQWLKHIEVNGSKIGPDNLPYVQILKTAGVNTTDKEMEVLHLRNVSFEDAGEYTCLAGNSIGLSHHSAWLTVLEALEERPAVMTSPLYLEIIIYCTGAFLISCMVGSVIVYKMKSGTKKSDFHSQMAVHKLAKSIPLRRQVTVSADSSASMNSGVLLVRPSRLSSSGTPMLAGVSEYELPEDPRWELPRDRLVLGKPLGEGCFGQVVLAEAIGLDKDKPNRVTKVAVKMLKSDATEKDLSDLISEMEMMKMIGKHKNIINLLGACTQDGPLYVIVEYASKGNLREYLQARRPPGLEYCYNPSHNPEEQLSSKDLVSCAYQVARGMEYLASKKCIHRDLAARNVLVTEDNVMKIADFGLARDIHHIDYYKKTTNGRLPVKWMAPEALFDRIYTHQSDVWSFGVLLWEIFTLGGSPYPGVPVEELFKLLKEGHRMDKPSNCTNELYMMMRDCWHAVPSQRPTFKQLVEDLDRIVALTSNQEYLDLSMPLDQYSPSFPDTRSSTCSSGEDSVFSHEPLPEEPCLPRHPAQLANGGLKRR

Row | inhibition | SMILES
23 | 13.5% | O=C(NCc1ccccc1)c1ccc(C2CC(=O)N(Cc3ccccc3[N+](=O)[O-])c3ccccc3S2)cc1 (stereo not given)
24 | 5.4% | O=C1CC(c2ccc(C(=O)NCc3cccc(Cl)c3)cc2)Sc2ccccc2N1 (stereo not given)

target: Cyclin-dependent kinase 1 (Homo sapiens) (UniProt P06493); test: Inhibition of human CDK1 at 100 uM; conditions: not given; in short: as §2
Sequence (P06493 whole entry, looked up): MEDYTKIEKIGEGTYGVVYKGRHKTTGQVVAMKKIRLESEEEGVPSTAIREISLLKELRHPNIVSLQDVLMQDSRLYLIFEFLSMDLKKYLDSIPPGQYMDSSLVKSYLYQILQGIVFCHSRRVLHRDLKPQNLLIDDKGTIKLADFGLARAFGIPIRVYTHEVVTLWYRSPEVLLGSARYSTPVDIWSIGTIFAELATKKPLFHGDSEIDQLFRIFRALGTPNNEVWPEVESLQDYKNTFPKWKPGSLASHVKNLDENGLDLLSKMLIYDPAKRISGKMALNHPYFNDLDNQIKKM

Row | inhibition | SMILES
25 | 16% | O=C(NCc1ccccc1)c1ccc(C2CC(=O)N(Cc3ccccc3[N+](=O)[O-])c3ccccc3S2)cc1 (stereo not given)
26 | 22% | O=C1CC(c2ccc(C(=O)NCc3cccc(Cl)c3)cc2)Sc2ccccc2N1 (stereo not given)

target: Mast/stem cell growth factor receptor Kit (Homo sapiens) (UniProt P10721); test: Inhibition of human c-KIT at 100 uM; conditions: not given; in short: as §2

Row | inhibition | SMILES
27 | 28% | O=C(NCc1ccccc1)c1ccc(C2CC(=O)N(Cc3ccccc3[N+](=O)[O-])c3ccccc3S2)cc1 (stereo not given)

target: Casein kinase 2 (Homo sapiens) (UniProt P67870+P68400+P19784+Q8NEV1); test: Inhibition of human CK2 at 100 uM; assay type: protein assay; conditions: not given; in short: as §2

Row | inhibition | SMILES
28 | 20% | O=C(NCc1ccccc1)c1ccc(C2CC(=O)N(Cc3ccccc3[N+](=O)[O-])c3ccccc3S2)cc1 (stereo not given)
29 | -6% | O=C1CC(c2ccc(C(=O)NCc3cccc(Cl)c3)cc2)Sc2ccccc2N1 (stereo not given)

species: Homo sapiens; test: Inhibition of human PKA at 100 uM; conditions: not given; in short: as §2

Row | inhibition | SMILES
30 | 0% | O=C(NCc1ccccc1)c1ccc(C2CC(=O)N(Cc3ccccc3[N+](=O)[O-])c3ccccc3S2)cc1 (stereo not given)
31 | -7% | O=C1CC(c2ccc(C(=O)NCc3cccc(Cl)c3)cc2)Sc2ccccc2N1 (stereo not given)

target: Vascular endothelial growth factor receptor 1 (Homo sapiens) (UniProt P17948); test: Inhibition of human Flt1 at 100 uM; conditions: not given; in short: as §2

Row | inhibition | SMILES
32 | 6.8% | O=C(NCc1ccccc1)c1ccc(C2CC(=O)N(Cc3ccccc3[N+](=O)[O-])c3ccccc3S2)cc1 (stereo not given)
33 | 8.9% | O=C1CC(c2ccc(C(=O)NCc3cccc(Cl)c3)cc2)Sc2ccccc2N1 (stereo not given)

target: Vascular endothelial growth factor receptor 2 (Homo sapiens) (UniProt P35968); test: Inhibition of human KDR at 100 uM; conditions: not given; in short: as §2

Row | inhibition | SMILES
34 | 8.7% | O=C1CC(c2ccc(C(=O)NCc3cccc(Cl)c3)cc2)Sc2ccccc2N1 (stereo not given)

target: Receptor tyrosine-protein kinase erbB-4 (Homo sapiens) (UniProt Q15303); test: Inhibition of human ErbB4 at 100 uM; conditions: not given; in short: as §2

Row | inhibition | SMILES
35 | 12.2% | O=C(NCc1ccccc1)c1ccc(C2CC(=O)N(Cc3ccccc3[N+](=O)[O-])c3ccccc3S2)cc1 (stereo not given)

target: Proto-oncogene tyrosine-protein kinase receptor Ret (Homo sapiens) (UniProt P07949); test: Inhibition of human RET at 100 uM; conditions: not given
Sequence (P07949 whole entry): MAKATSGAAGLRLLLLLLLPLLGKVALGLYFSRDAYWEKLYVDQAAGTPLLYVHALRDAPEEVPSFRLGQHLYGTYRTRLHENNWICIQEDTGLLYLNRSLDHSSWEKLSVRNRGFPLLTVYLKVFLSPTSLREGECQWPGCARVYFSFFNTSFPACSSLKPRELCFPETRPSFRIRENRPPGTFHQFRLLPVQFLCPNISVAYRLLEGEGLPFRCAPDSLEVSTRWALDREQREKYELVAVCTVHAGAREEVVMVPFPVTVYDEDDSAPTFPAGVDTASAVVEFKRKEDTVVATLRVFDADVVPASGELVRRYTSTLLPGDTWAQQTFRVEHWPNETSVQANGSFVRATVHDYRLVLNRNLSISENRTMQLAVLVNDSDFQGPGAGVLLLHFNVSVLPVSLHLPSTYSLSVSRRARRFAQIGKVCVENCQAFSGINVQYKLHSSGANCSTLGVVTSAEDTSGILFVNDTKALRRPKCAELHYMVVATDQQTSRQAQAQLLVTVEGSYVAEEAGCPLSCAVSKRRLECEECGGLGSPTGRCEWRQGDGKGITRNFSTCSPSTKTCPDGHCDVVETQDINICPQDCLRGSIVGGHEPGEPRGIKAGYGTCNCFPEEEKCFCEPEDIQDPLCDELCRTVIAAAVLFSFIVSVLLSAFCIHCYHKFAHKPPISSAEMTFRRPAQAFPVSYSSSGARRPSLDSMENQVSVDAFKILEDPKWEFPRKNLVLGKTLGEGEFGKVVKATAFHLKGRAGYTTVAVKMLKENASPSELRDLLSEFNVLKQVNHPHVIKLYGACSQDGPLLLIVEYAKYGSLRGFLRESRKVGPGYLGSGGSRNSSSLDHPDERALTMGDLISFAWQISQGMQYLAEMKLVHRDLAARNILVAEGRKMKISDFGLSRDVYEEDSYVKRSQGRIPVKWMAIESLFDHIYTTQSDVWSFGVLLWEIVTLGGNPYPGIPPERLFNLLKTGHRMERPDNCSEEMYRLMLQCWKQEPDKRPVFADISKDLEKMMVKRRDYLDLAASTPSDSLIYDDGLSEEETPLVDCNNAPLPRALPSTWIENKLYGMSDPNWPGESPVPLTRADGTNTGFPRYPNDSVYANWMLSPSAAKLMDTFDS

Row | inhibition | SMILES
36 | 68% | O=C(NCc1ccccc1)c1ccc(C2CC(=O)N(Cc3ccccc3[N+](=O)[O-])c3ccccc3S2)cc1 (stereo not given)
37 | 18.5% | O=C1CC(c2ccc(C(=O)NCc3cccc(Cl)c3)cc2)Sc2ccccc2N1 (stereo not given)

test system: Mus musculus; test: Anti-inflammatory activity in C57BL/6 mouse lung injury model assessed reduction in lung tissue damage at 80 uM, ip administered 12 hrs prior to LPS challenge and measured after 24 hrs by Hematoxylin and eosin staining-based light microscopic analysis; assay type: functional; parameters: scale not given: the % may be the effect or the level left; conditions: not given
In short: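 C57BL/6 mice received compound (80 μM) or PBS ip, followed 12 h later by LPS (10 mg/kg ip). At 24 h after LPS, lungs were fixed, embedded, sectioned and H&E stained. Hemorrhage, edema, interstitial inflammatory cell infiltration, hyaline membrane and atelectasis were each graded 0–4 to give an injury score. Mean ± SEM, n = 5 mice.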

Row | SMILES | Activity
38 | O=C(NCc1ccccc1)c1ccc(C2CC(=O)N(Cc3ccccc3[N+](=O)[O-])c3ccccc3S2)cc1 (stereo not given) | 65%
39 | O=C1CC(c2ccc(C(=O)NCc3cccc(Cl)c3)cc2)Sc2ccccc2N1 (stereo not given) | 49%

test system: Mus musculus; test: Anti-inflammatory activity in C57BL/6 mouse lung injury model assessed as inhibition of IL-1beta mRNA expression level at 80 uM, ip administered 12 hrs prior to LPS challenge and measured after 24 hrs by qRT-PCR analysis; assay type: functional; conditions: not given

Row | SMILES | inhibition (INH)
40 | O=C(NCc1ccccc1)c1ccc(C2CC(=O)N(Cc3ccccc3[N+](=O)[O-])c3ccccc3S2)cc1 (stereo not given) | 43.18%
41 | O=C1CC(c2ccc(C(=O)NCc3cccc(Cl)c3)cc2)Sc2ccccc2N1 (stereo not given) | 28.84%

test system: Mus musculus; test: Anti-inflammatory activity in C57BL/6 mouse lung injury model assessed as inhibition of IL-6 mRNA expression level at 80 uM, ip administered 12 hrs prior to LPS challenge and measured after 24 hrs by qRT-PCR analysis; assay type: functional; conditions: not given

Row | SMILES | inhibition (INH)
42 | O=C(NCc1ccccc1)c1ccc(C2CC(=O)N(Cc3ccccc3[N+](=O)[O-])c3ccccc3S2)cc1 (stereo not given) | 38.16%
43 | O=C1CC(c2ccc(C(=O)NCc3cccc(Cl)c3)cc2)Sc2ccccc2N1 (stereo not given) | 24.35%

test system: Mus musculus; test: In vivo inhibition of GSK-3beta in C57BL/6 mouse lung injury model assessed as upregulation of LPS-induced phosphorylation at Ser9 residue in lung at 80 uM, ip administered 12 hrs prior to LPS challenge and measured after 24 hrs by Western blot analysis relative to control; assay type: functional; conditions: not given
In short: (§3)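 Mice were pretreated ip with compound (80 μM) or PBS, and LPS (10 mg/kg ip) was given 12 h later. Lungs were collected 24 h post-LPS, and p-GSK-3β and SIRT1 were detected by Western blot. Values are means ± SE of 4 independent experiments.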

Row | SMILES | fold change (FC)
44 | O=C(NCc1ccccc1)c1ccc(C2CC(=O)N(Cc3ccccc3[N+](=O)[O-])c3ccccc3S2)cc1 (stereo not given) | 1.42

test system: Mus musculus; test: In vivo inhibition of GSK-3beta in C57BL/6 mouse lung injury model assessed as upregulation of SIRT1 expression in lung at 80 uM, ip administered 12 hrs prior to LPS challenge and measured after 24 hrs by Western blot analysis relative to control; assay type: functional; conditions: not given; in short: as §3

Row | SMILES | fold change (FC)
45 | O=C(NCc1ccccc1)c1ccc(C2CC(=O)N(Cc3ccccc3[N+](=O)[O-])c3ccccc3S2)cc1 (stereo not given) | 1.93
46 | O=C1CC(c2ccc(C(=O)NCc3cccc(Cl)c3)cc2)Sc2ccccc2N1 (stereo not given) | 1.34

target: Proto-oncogene tyrosine-protein kinase Src (Homo sapiens) (UniProt P12931); conditions: at 100 µM
Sequence (P12931 2-536 limits assumed): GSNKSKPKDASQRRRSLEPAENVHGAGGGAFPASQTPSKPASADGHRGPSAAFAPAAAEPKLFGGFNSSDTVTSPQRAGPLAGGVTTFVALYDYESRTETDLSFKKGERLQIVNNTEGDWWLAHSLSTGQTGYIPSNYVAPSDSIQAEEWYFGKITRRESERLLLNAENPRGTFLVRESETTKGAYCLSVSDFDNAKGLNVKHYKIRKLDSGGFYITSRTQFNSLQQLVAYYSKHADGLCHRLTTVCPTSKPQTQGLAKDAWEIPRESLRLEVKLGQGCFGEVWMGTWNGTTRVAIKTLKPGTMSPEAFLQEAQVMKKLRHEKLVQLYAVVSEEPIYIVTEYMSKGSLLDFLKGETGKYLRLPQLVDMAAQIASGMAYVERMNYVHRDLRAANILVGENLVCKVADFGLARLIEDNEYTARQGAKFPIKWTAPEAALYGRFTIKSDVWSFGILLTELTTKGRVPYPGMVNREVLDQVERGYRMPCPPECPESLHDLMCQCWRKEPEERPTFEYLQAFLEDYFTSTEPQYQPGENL

Row | inhibition | SMILES
47 | 7.2% | O=C(NCc1ccccc1)c1ccc(C2CC(=O)N(Cc3ccccc3[N+](=O)[O-])c3ccccc3S2)cc1 (stereo not given)
48 | 0% | O=C1CC(c2ccc(C(=O)NCc3cccc(Cl)c3)cc2)Sc2ccccc2N1 (stereo not given)

target: Tyrosine-protein kinase ABL1 (Homo sapiens) (UniProt P00519); conditions: at 100 µM

Row | inhibition | SMILES
49 | 0% | O=C(NCc1ccccc1)c1ccc(C2CC(=O)N(Cc3ccccc3[N+](=O)[O-])c3ccccc3S2)cc1 (stereo not given)
50 | 46.6% | O=C1CC(c2ccc(C(=O)NCc3cccc(Cl)c3)cc2)Sc2ccccc2N1 (stereo not given)
